Experiment [1] in a line: nonspecific flux increase, KCNQ1-free cells – parental CHO cells, counter-screen for KCNQ1 potentiator project (AID 493006;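 active means duplicate-averaged activation above buffer control mean plus 5 SD of those controls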;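 on activation: fluorescence ratio of max minus min over baseline after K+ and Tl+ depolarization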). As to conditions: parental CHO-K1 cells, FluxOR thallium flux, at 10 µM; active compounds read high. In short, it runs like this: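 Benchmarks – buffer and R-L3 controls · Assay system – untransfected host CHO-K1 cells with FluxOR thallium dye · Measure – fluorescence change ratio scaled 0% buffer, 100% R-L3 · Technique – kinetic thallium-flux fluorescence · Timing – overnight 37 °C plating, 90 min RT dye, 20 min compound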

Experiment [2] has as its target Potassium voltage-gated channel subfamily KQT member 1 (Homo sapiens) (UniProt P51787). The experiment in a line: enhancement of KCNQ1 channel thallium flux – FluxOR thallium flux, CHO cells, duplicates, confirmation (AID 493007).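 On outcome: cells depolarized by a potassium plus thallium sulfate stimulus after compound.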 As to conditions: KCNQ1 cell line, FluxOR thallium flux fluorescence, at 10 µM; active compounds read high, % of reference activator effect, buffer zero. The method in brief:
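Material: CHO cells stably expressing the KCNQ1 potassium channel / Times: dye 90 min then compound 20 min, both at room temperature / Detection: kinetic thallium influx fluorescence with FluxOR dye, 10 s baseline, 110 s post-stimulus / Benchmarks: buffer-only wells as 0% and R-L3 activator as 100% / Replicates: each compound tested in duplicate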

Experiment [3] deals with Potassium voltage-gated channel subfamily KQT member 2 (Rattus norvegicus) (UniProt O88943). Nature of the experiment: KCNQ2 thallium flux enhancement – KCNQ2-CHO-K1 cells, selectivity assay for KCNQ1 potentiator project (AID 493009;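 active means mean duplicate potentiation above the buffer control mean plus 5 SD of buffer wells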;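 further: assay conditions were tuned for KCNQ1 rather than KCNQ2 modulators; signal is max minus min fluorescence divided by baseline after thallium stimulus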). As to conditions: FluxOR thallium flux fluorescence, at 10 µM; active compounds read high, scaled: buffer 0, activator control 100.
Experiment [4] concerns the target Potassium voltage-gated channel subfamily KQT member 1 (Homo sapiens) (UniProt P51787). Nature of the experiment: KCNQ1 activators by electrophysiology – IonWorks patch clamp, KCNQ1-CHO cells, orthogonal assay for KCNQ1 potentiator project, confirmation (AID 493184;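 active means current rise at least 3 SD above the untreated control mean in each of two repeat wells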). As to conditions: automated patch clamp current, at 10 µM; active compounds read high. The method in brief:
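Probe or stimulus: depolarizing pulse to +40 mV from -90 mV; Material: CHO cells carrying KCNQ1; Compound: one dose, 10 µM final; Signal: automated voltage clamp, amphotericin B perforated patch; Read-out basis: percent current increase versus pre-compound level; Buffer or medium: pH 7.4 external bath; Replication: duplicates.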

Calls of active or inactive are those of the source.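 How the source made its calls, unless noted: active means potentiation averaged over duplicate wells exceeding buffer-only control mean by more than 3 SD; inactive means the rest.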

Chain of Potassium voltage-gated channel subfamily KQT member 1 (Homo sapiens) (P51787 whole entry, looked up): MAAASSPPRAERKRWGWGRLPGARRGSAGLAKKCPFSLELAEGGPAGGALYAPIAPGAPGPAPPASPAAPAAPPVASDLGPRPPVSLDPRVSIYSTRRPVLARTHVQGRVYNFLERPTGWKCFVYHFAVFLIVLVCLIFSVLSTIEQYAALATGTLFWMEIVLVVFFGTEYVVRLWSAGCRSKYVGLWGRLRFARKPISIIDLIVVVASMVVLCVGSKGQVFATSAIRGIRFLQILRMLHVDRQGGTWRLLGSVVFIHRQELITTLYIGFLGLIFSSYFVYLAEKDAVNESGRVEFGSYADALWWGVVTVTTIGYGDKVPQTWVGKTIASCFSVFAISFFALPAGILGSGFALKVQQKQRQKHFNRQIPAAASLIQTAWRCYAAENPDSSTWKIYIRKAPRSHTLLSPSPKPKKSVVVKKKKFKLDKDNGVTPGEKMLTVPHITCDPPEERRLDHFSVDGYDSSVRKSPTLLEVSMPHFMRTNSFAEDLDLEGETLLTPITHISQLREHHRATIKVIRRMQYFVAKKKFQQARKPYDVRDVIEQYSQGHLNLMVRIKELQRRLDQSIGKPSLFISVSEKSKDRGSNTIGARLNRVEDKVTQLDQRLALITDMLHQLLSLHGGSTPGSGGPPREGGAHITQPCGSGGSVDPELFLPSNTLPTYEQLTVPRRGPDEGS
Chain of Potassium voltage-gated channel subfamily KQT member 2 (Rattus norvegicus) (O88943 whole entry, looked up): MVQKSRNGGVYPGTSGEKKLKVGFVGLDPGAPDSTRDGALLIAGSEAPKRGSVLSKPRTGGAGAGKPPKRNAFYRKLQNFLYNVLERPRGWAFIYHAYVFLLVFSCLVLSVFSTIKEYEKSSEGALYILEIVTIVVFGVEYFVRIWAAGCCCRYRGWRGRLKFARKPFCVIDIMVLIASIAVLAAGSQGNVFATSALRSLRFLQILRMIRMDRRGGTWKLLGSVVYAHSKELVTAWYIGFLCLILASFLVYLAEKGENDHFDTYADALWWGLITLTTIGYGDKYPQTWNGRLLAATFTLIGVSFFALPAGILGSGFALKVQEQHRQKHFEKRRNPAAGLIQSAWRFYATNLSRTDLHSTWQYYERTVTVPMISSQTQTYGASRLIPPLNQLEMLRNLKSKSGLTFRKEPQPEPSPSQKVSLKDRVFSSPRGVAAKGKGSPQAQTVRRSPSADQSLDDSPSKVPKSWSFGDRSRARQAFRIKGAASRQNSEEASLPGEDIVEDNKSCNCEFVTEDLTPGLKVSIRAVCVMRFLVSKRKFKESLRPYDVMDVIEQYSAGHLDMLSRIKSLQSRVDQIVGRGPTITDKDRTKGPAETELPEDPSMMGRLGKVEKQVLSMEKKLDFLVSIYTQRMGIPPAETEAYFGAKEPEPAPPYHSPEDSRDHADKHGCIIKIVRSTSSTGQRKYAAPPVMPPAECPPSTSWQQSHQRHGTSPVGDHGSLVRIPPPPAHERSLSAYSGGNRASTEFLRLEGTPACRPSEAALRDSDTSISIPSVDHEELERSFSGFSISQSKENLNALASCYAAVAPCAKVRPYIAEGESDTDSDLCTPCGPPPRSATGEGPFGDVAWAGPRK

With `O=C(c1cccnc1)N1N=C2CCCCCC2C1(O)C(F)(F)F` (stereo not given), the outcome in experiment [1], in experiment [2], in experiment [3] and in experiment [4] was inactive.
As for `COc1ccc(C(=O)Nc2ccnn2C2CCN(Cc3ccncc3)CC2)cc1`, the result in experiment [1], in experiment [2], in experiment [3] and in experiment [4] was inactive.
Regarding `O=c1c2ccccc2sn1-c1ccccc1`, the activation in experiment [1] was 180% (active). The potentiation in experiment [2] was 59% (active); in experiment [3], 148% (active). For the same molecule, the result in experiment [4] was inactive.
Taken in the same sequence, the figures for `CCOc1ccc2nc(N3C(=O)/C(=C/c4ccccc4)NC3=S)sc2c1` were 442% (active), 367% (active), 700% (active) and “inactive”.
As to `CC(C)CN=Cc1c(O)c([N+](=O)[O-])cc2oc3c(c12)CCCC3`, the outcome in experiment [1], in experiment [2], in experiment [3] and in experiment [4] was inactive.
For `Cc1ccc(C(=O)N/N=C(/CC(=O)c2cccs2)C(F)(F)F)cc1`, the activation in experiment [1] was 234% (active). The figures for the potentiation in experiment [2] and in experiment [3] were 66.5% (active) and 246% (active), respectively. Moreover, the result in experiment [4] was inactive.
Taken in the same sequence, the figures for `CC(C)CC(=O)NC(=S)Nc1nc(-c2ccccc2)cs1` were 284% (active), 152% (active), 316% (active) and “inactive”.
For `Cc1ccc(/C=C/C(=O)C2C(=O)c3ccccc3C2=O)cc1`, the activation in experiment [1] was 227% (active). Further, the potentiation in experiment [2] was 58.5% (active); in experiment [3], 206% (active). Moreover, the result in experiment [4] was inactive.
With `Cn1c(SCc2ccc(C#N)cc2Cl)nc2ccccc21`, the outcome in experiment [1], in experiment [2], in experiment [3] and in experiment [4] was inactive.
On to `COC(=O)c1ccc(COC(=O)c2ccccc2OC)cc1`, for which the outcome in experiment [1], in experiment [2], in experiment [3] and in experiment [4] was inactive.
As to `COc1cccc(C(=O)Nc2nc(-c3ccccc3)c(-c3ccccc3)o2)c1`, in experiment [1], the activation is 145% (active). The potentiation in experiment [2] is 31% (active); in experiment [3], 164% (active). Also, the outcome in experiment [4] was inactive.
In the case of `CCN(c1ccccc1)S(=O)(=O)c1ccc(NC(=O)c2nc(S(C)(=O)=O)ncc2Cl)cc1`, the outcome in experiment [1], in experiment [2] and in experiment [4] was inactive. Moreover, in experiment [3], the potentiation was 156% (active).
On to `CC(C)NC(=O)C1CCN(c2ccc(S(=O)(=O)N3CCOCC3)cc2Cl)CC1`, for which the outcome in experiment [1], in experiment [2], in experiment [3] and in experiment [4] was inactive.
Take `Cc1nn(-c2ccccc2)c(Cl)c1/C=N\NC(=O)c1cncc(Br)c1`: the outcome in experiment [1], in experiment [2], in experiment [3] and in experiment [4] was inactive.
Take `CCCSc1nnc(-c2cnn(-c3ccccc3)c2-n2cccc2)n1C`: the outcome in experiment [1], in experiment [2], in experiment [3] and in experiment [4] was inactive.
As to `COc1ccc(OCC(=O)Nc2cccc(C(C)=O)c2)cc1`, the outcome in experiment [1], in experiment [2], in experiment [3] and in experiment [4] was inactive.
As for `Cc1nc(NCc2cccnc2)c2c3c(sc2n1)CC(C)CC3` (stereo not given), the activation in experiment [1] is 299% (active). Also, the potentiation was 118% (active) in experiment [2] and 352% (active) in experiment [3]. The outcome in experiment [4] was inactive.
Taken in the same sequence, the figures for `Cc1cccc(C(=O)Oc2csc(=S)n2C(=O)c2cccc(C)c2)c1` were 139% (active), 27% (active), 158% (active) and “inactive”.
Turning to `Cc1ccc(-c2c(C)n([O-])c3c([n+]2=O)CCCC3)o1`, the result in experiment [1], in experiment [2], in experiment [3] and in experiment [4] was inactive.
As for `O=C(CCC(=O)c1ccc(F)cc1)Nc1cc(Cl)cc(Cl)c1`, the result in experiment [1], in experiment [2], in experiment [3] and in experiment [4] was inactive.
`NNc1nc2ccc(Cl)cc2s1`: the result in experiment [1], in experiment [2], in experiment [3] and in experiment [4] was inactive.
As to `CCCOc1ccc(-c2c(=O)n(O)c3ccccc3[n+]2[O-])cc1`, the activation in experiment [1] is 237% (active). Also, the outcome in experiment [2] and in experiment [4] was inactive. Besides, in experiment [3], the potentiation is 243% (active).
On to `Cc1cccc(/C=C2/S/C(=N/N=C3\CC4CCC3(C)C4(C)C)NC2=O)c1` (stereo not given), for which the outcome in experiment [1], in experiment [3] and in experiment [4] was inactive. In experiment [2], the potentiation is 28% (active).
As to `S=c1[nH]cnc2sc(-c3ccccc3)cc12`, in experiment [1], the activation was 520% (active). Also, the potentiation is 274% (active) in experiment [2] and 586% (active) in experiment [3]. In addition, the outcome in experiment [4] was inactive.
On the same counts, the results for `S=c1nc(-c2ccccc2)[nH]c2ccc(Br)cc12` are 578% (active), 294% (active), 602% (active) and “inactive”.
Taken in the same sequence, the figures for `O=C(NC(=S)N1CCc2ccccc21)c1ccc(Br)o1` were 400% (active), 124% (active), 440% (active) and “inactive”.
On to `COc1ccc(NC(=S)NC(=O)c2ccc(Br)o2)cc1`, for which the activation in experiment [1] is 146% (active). For the same molecule, the potentiation in experiment [2] was 45.5% (active); in experiment [3], 195% (active). Further, the outcome in experiment [4] was inactive.
Taken in the same sequence, the figures for `Cn1nccc1C(=O)NC(=S)Nc1cc(Cl)cc(Cl)c1` were 141% (active), 20.5% (active), 178% (active) and “inactive”.
Taken in the same sequence, the figures for `COc1ccc(NC(=O)CN(C)C(=O)c2ccc(N3CCOCC3)c([N+](=O)[O-])c2)cc1` were 151% (active), 22% (active), 186% (active) and “inactive”.
`CC(C)(C)C1CCc2c(sc(NC(=O)C3CC=CCC3C(=O)O)c2C#N)C1` (stereo not given): in experiment [1], the activation is 178% (active). Moreover, the values for the potentiation in experiment [2] and in experiment [3] were 53% (active) and 184% (active), respectively. Also, the result in experiment [4] was inactive.

Source of the values: PubChem BioAssay.
